In paper PMC3226999 (Food chemistry, 2012):
“Also recorded” adds a separate entry of the source.

Legend:
[1] = tested on: caspase-3 and −7 activity in MDA-MB-231 cells; experiment: Caspase-Glo 3/7 luminometric assay in cells; format: cell-based, human; details: for reduction of staurosporine-induced caspase-3/−7 activity: 1 μM staurosporine plus flavonoid 200, 100, 25 μM, 24 h (Figure 3B); for caspase-3 or −7 activity in treated cells versus DMSO control: 200 μM flavonoid or 1 μM staurosporine, 24 h (Figure 3A)
Procedure, shortened: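 MDA-MB-231 cells were grown in high-glucose DMEM with 10% BGS at 37 °C and 5% CO2. They were seeded at 0.5 × 10^4 cells/well, then treated after 24 h with test compound and/or staurosporine for 24 h. Alternatively, medium was replaced with 200 μM compound plus 1 μM staurosporine just before assay. Caspase-3/7 activity was read by Caspase-Glo 3/7 luminescence as fold activation over DMSO-treated cells (n=3, standard error of margin, t-test).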

[2] = tested on: purified recombinant caspase-1, −3, and −7; experiment: Preliminary survey of inhibition of purified recombinant activated caspases; format: biochemical; details: for inhibition of purified caspase-1, −3, or −7 activity: 200 μM, 100 μM, 50 μM flavonoid (Figure 4); for caspase specificity: among caspase-1, −3, −7
[3] = biological target: T1, recombinant caspase-3 (Homo sapiens, UniProt P42574); format: biochemical
T1 sequence (P42574 29-175 limits assumed): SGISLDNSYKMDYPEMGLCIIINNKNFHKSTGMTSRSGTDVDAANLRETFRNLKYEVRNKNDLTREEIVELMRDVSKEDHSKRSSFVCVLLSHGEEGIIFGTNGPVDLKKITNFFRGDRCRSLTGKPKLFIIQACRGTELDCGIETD
T1 sequence (P42574 176-277 limits assumed): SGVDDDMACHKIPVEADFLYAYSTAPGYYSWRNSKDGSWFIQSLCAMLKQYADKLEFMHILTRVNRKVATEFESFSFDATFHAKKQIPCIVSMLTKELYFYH

| Compound | reduction of staurosporine-induced caspase-3/−7 activity [1] | caspase-3 or −7 activity in treated cells versus DMSO control [1] | inhibition of purified caspase-1, −3, or −7 activity [2] | IC50 [3] | type of caspase inhibition ([2]; Lineweaver-Burk plots, caspase-1, −3, −7) | caspase specificity [2] |
| --- | --- | --- | --- | --- | --- | --- |
| O=c1cc(-c2ccc(O)cc2)oc2cc(O)cc(O)c12 [Apigenin, apigenin] | reduction in activity was dose dependent | decrease in caspase-3 or −7 activity | did not exhibit strong dose-dependent inhibition |  |  |  |
| O.Oc1cc(O)c2c(c1)O[C@H](c1ccc(O)c(O)c1)[C@@H](O)C2 [Catechin, catechin] |  |  | did not exhibit strong dose-dependent inhibition |  |  |  |
| O=c1cc(-c2ccccc2)oc2cc(O)cc(O)c12 [Chrysin, chrysin] |  |  | did not exhibit strong dose-dependent inhibition |  |  |  |
| O=c1c(-c2ccc(O)cc2)coc2cc(O)ccc12 [Daidzein, daidzein] |  |  | did not exhibit strong dose-dependent inhibition; also recorded: unable to inhibit caspase activity |  |  |  |
| O=c1c(-c2ccc(O)cc2)coc2cc(O)cc(O)c12 [Genistein, genistein] |  |  | unable to inhibit caspase activity |  |  |  |
| O=c1c(O)c(-c2ccc(O)cc2)oc2cc(O)cc(O)c12 [Kaempferol, kaempferol] | reduction in activity was dose dependent | decrease in caspase-3 or −7 activity | significant, dose-dependent inhibition |  |  |  |
| O=c1cc(-c2ccc(O)c(O)c2)oc2cc(O)cc(O)c12 [Luteolin, luteolin] | reduction in activity was dose dependent | decrease in caspase-3 or −7 activity | significant, dose-dependent inhibition |  |  |  |
| O=c1c(O)c(-c2cc(O)c(O)c(O)c2)oc2cc(O)cc(O)c12 [Myricetin, myricetin] | able to reduce the staurosporine-induced activity |  | significant, dose-dependent inhibition; also recorded: one of the more potent inhibitors | 25 µM | competitive | specificity for caspase-1 |
| O=C1C[C@@H](c2ccc(O)cc2)Oc2cc(O)cc(O)c21 [Narigenin, naringenin] |  |  | did not exhibit strong dose-dependent inhibition |  |  |  |
| O=c1c(O)c(-c2ccc(O)c(O)c2)oc2cc(O)cc(O)c12 [Quercetin, quercetin] | able to reduce the staurosporine-induced activity | increase caspase-3 or −7 activity only slightly | significant, dose-dependent inhibition |  |  | specificity for caspase-3 |
| CN[C@@H]1C[C@H]2O[C@@](C)([C@@H]1OC)n1c3ccccc3c3c4c(c5c6ccccc6n2c5c31)C(=O)NC4 [Staurosporine, staurosporine, reference compound] |  | very strong caspase-3 or −7 activation |  |  |  |  |
